These results are taken from article PMC3558988 (Journal of Chemotherapy (Florence, Italy), 2013).

The term MIC denotes the smallest concentration in the dilution series that meets the test's criterion for growth inhibition. A higher MIC goes with weaker potency.

One data set concerns CA-MRSA. In words: Neutropenic murine thigh infection model, single-dose response. In kind it is in vivo, Staphylococcus aureus. The following applies: 24 hours.
For the next data set, the system named is MSSA ATCC 29213. Put plainly: Neutropenic murine thigh infection model, efficacy and pharmacodynamics. Type of data set: in vivo, Staphylococcus aureus. The following applies: oral, neutropenic mice, 24 hours.
For data set [1] the following is noted: cited from earlier work.
The subject of data set [2] is three strains of S. aureus. Put plainly: MIC summary over the three test strains. In kind it is cell-based, Staphylococcus aureus. An outline of the steps:
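Broth microdilution MICs per CLSI guidelines, run in triplicate, for the test compound and a panel of comparator antimicrobials including linezolid. Tested against the three S. aureus isolates used in the study (one MSSA, one CA-MRSA, one HA-MRSA).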

Data set [3] can be described thus: Pharmacokinetics after single oral doses in MSSA-infected neutropenic mice. The following applies: for fAUC0–24: free drug. Type of data set: in vivo.
Data set [4] is described as follows: Plasma protein-binding by ultrafiltration. In kind it is in vitro ADME. The settings on record: mouse plasma, 0·1 to 2 μg/ml.
For data set [5], the system named is CA-MRSA (No. 32, CDC type USA300, PVL-positive). In words: MIC by broth microdilution. Type of data set: cell-based. The following applies: Staphylococcus aureus.

Some results are limits rather than exact numbers.

For `CC(=O)NC[C@H]1CN(c2ccc(N3CCOCC3)c(F)c2)C(=O)O1` [Linezolid], in the data set on CA-MRSA (10 and 40 mg/kg single oral dose), the “effect on bacterial growth” value is “some suppression of growth”. Further, in the data set on CA-MRSA (single oral dose), the “doses required to achieve consistent reductions in CFU” value is on record as at least 100 mg/kg.

For `Cc1c(CN(C)C(=O)/C=C/c2cnc3c(c2)CCC(=O)N3)oc2ccccc12` [AFN-1252], the “doses giving reductions in total bacterial count of 1 log and greater compared to time 0” value with MSSA ATCC 29213 (MSSA) is at least 20 mg/kg. In the data set with MSSA ATCC 29213, the “dose at which reduction in MSSA growth rate began” value is 5 mg/kg. In addition, the permeability result in data set [1] (BCS) was “high”. Moreover, the “Biopharmaceutics Classification System class” value in data set [1] is listed as “Class 2”. The “dose giving marked reduction in bacterial count relative to time 0” value with CA-MRSA (single oral dose) is at least 10 mg/kg. Further, the “level of activity (MIC) greater than linezolid” value in data set [2] is reported as “at least 500 fold”. The “level of activity (MIC) greater than other antibacterials tested” value in data set [2] is “at least 32 fold”. In addition, the “fAUC0–24” value in data set [3] (5 mg/kg single oral dose) stood at 113 ng·h/mL; in data set [3] (10 mg/kg single oral dose), 141 ng·h/mL; in data set [3] (30 mg/kg single oral dose), 160 ng·h/mL; in data set [3] (100 mg/kg single oral dose), 285 ng·h/mL. Moreover, the “PK profile (dose proportionality of fAUC, fCmax, Tmax)” value in data set [3] (single oral doses 2·5-100 mg/kg) is “non-linear exposures”. Besides, in data set [4], the “concentration dependence of protein binding” value is “no concentration-dependent binding”.

In data set [5], `CC[C@H]1OC(=O)[C@H](C)[C@@H](O[C@H]2C[C@@](C)(OC)[C@@H](O)[C@H](C)O2)[C@H](C)[C@@H](O[C@@H]2O[C@H](C)C[C@H](N(C)C)[C@H]2O)[C@](C)(O)C[C@@H](C)C(=O)[C@H](C)[C@@H](O)[C@]1(C)O` [Erythromycin] came in with an MIC of over 32 µg/mL.

Take `CCC[C@@H]1C[C@@H](C(=O)N[C@@H]([C@H]2O[C@H](SC)[C@H](O)[C@@H](O)[C@H]2O)[C@H](C)Cl)N(C)C1` [Clindamycin]: the MIC in data set [5] was over 16 µg/mL.
